According to ChEMBL document CHEMBL1806419, “18β-Glycyrrhetinic acid derivatives induced mitochondrial-mediated apoptosis through reactive oxygen species-mediated p53 activation in NTUB1 cells” (Bioorg Med Chem, 2011):
Calls of active or inactive are those of the source. The rule behind the calls is not given here.

Experiments:
[1] = Cytotoxicity against human NTUB1 cells after 72 hrs by MTT assay; assay type: functional, cell-based; settings: NTUB1, 72 h
Procedure, shortened: (§1)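 Cells seeded 1800/well in 96-well plates, preincubated overnight at 37 °C, then exposed to graded concentrations for 72 h at 37 °C (NTUB1, PC3 in RPMI 1640; SV-HUC1 in F12; 10% FBS, 5% CO2). MTT (2 mg/mL) added 3 h, formazan dissolved in DMSO, absorbance 540 nm; viability as percent of control; IC50 by median-effect analysis, mean ± SD.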

[2] = Cytotoxicity against immortalized human SV-HUC1 cells after 72 hrs by MTT assay; assay type: cell-based; settings: sv-huc1, 72 h; procedure, shortened: as §1
[3] = Increase in ROS generation in human NTUB1 cells at 10 uM after 24 hrs by H2DCFDA staining based flow cytometeric analysis relative to control; assay type: functional
Procedure, shortened: (§2)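 NTUB1 cells (3×10^5 per 6 cm dish) treated 24 h (20 µM cisplatin and 1 mM NAC controls; medium-only control); 10 µM H2DCFDA added 30 min before harvest; trypsinized, PBS-washed, DCF green fluorescence (525 nm band pass, region M1) measured immediately by flow cytometry; percent change vs control; mean ± SD, n = 3.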

[4] = Cell cycle arrest in human NTUB1 cells assessed as accumulation at G2/M phase at 50 uM after 24 hrs by propidium iodide staining based flow cytometric analysis (reference value: 20.37%); assay type: functional
Procedure, shortened: (§3)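 8×10^5 NTUB1 cells plated, treated 24 h (alongside 10 µM cisplatin, 1 mM NAC, 50 µM H2O2 controls); harvested by trypsinization, fixed overnight in ice-cold MeOH at −20 °C, stained with 50 µg/mL propidium iodide plus 50 µg/mL RNase A in PBS 30 min at room temperature; cell-cycle phase fractions and sub-G1 (apoptotic) DNA content by FACScan flow cytometry; three independent experiments.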

[5] = Cell cycle arrest in human NTUB1 cells assessed as accumulation at G1 phase at 25 uM after 24 hrs by propidium iodide staining based flow cytometric analysis (reference value: 50.64%); assay type: functional; procedure, shortened: as §3
[6] = Cell cycle arrest in human NTUB1 cells assessed as accumulation at S phase at 75 uM after 24 hrs by propidium iodide staining based flow cytometric analysis (reference value: 20.37%); assay type: functional; procedure, shortened: as §3
[7] = Cell cycle arrest in human NTUB1 cells assessed as accumulation at subG1 phase after 24 hrs by propidium iodide staining based flow cytometric analysis; assay type: functional; procedure, shortened: as §3
[8] = Cell cycle arrest in human NTUB1 cells assessed as accumulation at G2/M phase at 75 uM after 24 hrs by propidium iodide staining based flow cytometric analysis (reference value: 20.37%); assay type: functional; procedure, shortened: as §3
[9] = Induction of apoptosis in human NTUB1 cells assessed as decrease in JC-1 aggregation at 50 uM after 24 hrs by flow cytometric analysis; assay type: functional; design: scale not given: the % may be the effect or the level left
Procedure, shortened: (§4)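 NTUB1 cells (3×10^5) treated with 10, 25 or 50 µM (10 µM CCCP control), then loaded with 1 µM JC-1 in medium 30 min; washed in PBS, trypsinized, resuspended in PBS/2% BSA; green monomer (R2) and red aggregate (R1) fluorescence by flow cytometry, aggregate/monomer ratio representing membrane potential.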

[10] = Induction of apoptosis in human NTUB1 cells assessed as decrease in JC-1 aggregation at 25 uM after 24 hrs by flow cytometric analysis; assay type: functional; design: scale not given: the % may be the effect or the level left; procedure, shortened: as §4
[11] = Cell cycle arrest in human NTUB1 cells assessed as accumulation at S phase at 50 uM after 24 hrs by propidium iodide staining based flow cytometric analysis (reference value: 20.37%); assay type: functional; procedure, shortened: as §3
[12] = Induction of apoptosis in human NTUB1 cells assessed as increase in JC-1 probe monomers at 25 uM after 24 hrs by flow cytometric analysis; assay type: functional; procedure, shortened: as §4
[13] = Induction of apoptosis in human NTUB1 cells assessed as increase in JC-1 probe monomers at 50 uM after 24 hrs by flow cytometric analysis; assay type: functional; procedure, shortened: as §4
PC-3 = test: Cytotoxicity against human PC3 cells after 72 hrs by MTT assay; assay type: functional, cell-based; procedure, shortened: as §1
[14] = Cell cycle arrest in human NTUB1 cells assessed as accumulation at S phase at 25 uM after 24 hrs by propidium iodide staining based flow cytometric analysis (reference value: 20.37%); assay type: functional; procedure, shortened: as §3
[15] = Induction of apoptosis in human NTUB1 cells assessed as decrease in JC-1 aggregation at 10 uM after 24 hrs by flow cytometric analysis; assay type: functional; design: scale not given: the % may be the effect or the level left
Procedure, shortened: (§5)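 NTUB1 bladder carcinoma cells (3 × 10^5) in RPMI 1640 with 10% FBS at 37 °C, 5% CO2, exposed to test agent (10, 25 or 50 µM) with 10 µM CCCP as positive control. Stained 30 min with 1 µM JC-1 in medium, washed, trypsinised, resuspended in PBS/2% BSA. Flow cytometry read green monomer and red aggregate fluorescence; the aggregate/monomer ratio represents membrane potential.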

[16] = Cell cycle arrest in human NTUB1 cells assessed as accumulation at subG1 phase at 25 uM after 24 hrs by propidium iodide staining based flow cytometric analysis (reference value: 6.68%); assay type: functional; procedure, shortened: as §3
[17] = Cell cycle arrest in human NTUB1 cells assessed as accumulation at G1 phase at 75 uM after 24 hrs by propidium iodide staining based flow cytometric analysis (reference value: 50.64%); assay type: functional; procedure, shortened: as §3
[18] = Cell cycle arrest in human NTUB1 cells assessed as accumulation at subG1 phase at 75 uM after 24 hrs by propidium iodide staining based flow cytometric analysis (reference value: 6.68%); assay type: functional; procedure, shortened: as §3
[19] = target: Cellular tumor antigen p53 (Homo sapiens) (UniProt P04637); test: Increase in p53 phosphorylation in human NTUB1 cells after 24 hrs by Western blot analysis; assay type: cell-based
Procedure, shortened: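 NTUB1 cells exposed 24 h to 0–50 µM (10 µM cisplatin comparator), or to 50 µM with or without 1 mM NAC; lysed in boiled sample buffer, SDS–PAGE, nitrocellulose semi-dry transfer, milk-blocked in TBST, primary antibodies (p-p53 Ser15, p53 DO1, β-actin) overnight at 4 °C, secondary 1 h, ECL detection; triplicate experiments.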

[20] = Induction of apoptosis in human NTUB1 cells assessed as increase in JC-1 probe monomers at 10 uM after 24 hrs by flow cytometric analysis; assay type: functional; procedure, shortened: as §5
[21] = Cell cycle arrest in human NTUB1 cells assessed as accumulation at subG1 phase at 50 uM after 24 hrs by propidium iodide staining based flow cytometric analysis (reference value: 6.68%); assay type: functional; procedure, shortened: as §3
[22] = Cell cycle arrest in human NTUB1 cells assessed as accumulation at G1 phase at 50 uM after 24 hrs by propidium iodide staining based flow cytometric analysis (reference value: 50.64%); assay type: functional; procedure, shortened: as §3
[23] = Increase in ROS generation in human NTUB1 cells at 25 uM after 24 hrs by H2DCFDA staining based flow cytometeric analysis relative to control; assay type: functional; procedure, shortened: as §2
NTUB1 = test: Induction of apoptosis in human NTUB1 cells assessed as activation of caspase 3 at 10 to 50 uM by Western blot analysis; assay type: functional, cell-based
[24] = Cell cycle arrest in human NTUB1 cells assessed as accumulation at G2/M phase at 25 uM after 24 hrs by propidium iodide staining based flow cytometric analysis (reference value: 20.37%); assay type: functional; procedure, shortened: as §3

Chain of Cellular tumor antigen p53 (Homo sapiens) (P04637 whole entry, looked up): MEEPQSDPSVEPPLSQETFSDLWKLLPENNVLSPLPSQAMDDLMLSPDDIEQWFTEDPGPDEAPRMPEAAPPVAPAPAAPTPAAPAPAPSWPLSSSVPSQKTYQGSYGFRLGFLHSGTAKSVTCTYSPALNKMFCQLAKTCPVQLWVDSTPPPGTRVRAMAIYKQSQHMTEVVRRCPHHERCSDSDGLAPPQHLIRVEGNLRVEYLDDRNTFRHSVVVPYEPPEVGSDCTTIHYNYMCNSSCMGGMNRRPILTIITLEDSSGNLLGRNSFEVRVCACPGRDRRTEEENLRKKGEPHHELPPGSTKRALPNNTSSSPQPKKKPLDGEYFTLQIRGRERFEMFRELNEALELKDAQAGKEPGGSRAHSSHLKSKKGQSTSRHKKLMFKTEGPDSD

Question: For C=C(C)[C@@H]1CC[C@]2(C)[C@H](C(=O)C=C3[C@@H]4C[C@@](C)(C(=O)NC(C)C)CC[C@]4(C)CC[C@]32C)[C@@]1(C)CCC(=O)NC(C)C, which IC50 [1] is on record?
Answer: 4.76 µM

Question: And the Activity [2]?
Answer: Non-toxic

Question: What about the Activity [3] of the same compound?
Answer: 66.1%

Question: And the Activity [4]?
Answer: 5.22%

Question: What about the Activity [5] of the same compound?
Answer: 49.5%

Question: What about the Activity [6] of the same compound?
Answer: 2.79%

Question: And the Activity [7]?
Answer: Dose-dependent effect

Question: And the Activity [8]?
Answer: 4%

Question: And the Activity [9]?
Answer: 44.07%

Question: And the Activity [10]?
Answer: 12.65%

Question: What about the Activity [11] of the same compound?
Answer: 3.15%

Question: What about the Activity [12] of the same compound?
Answer: 87.17%

Question: What about the Activity [13] of the same compound?
Answer: 55.65%

Question: What about the Activity (PC-3) of the same compound?
Answer: Active

Question: And the Activity [14]?
Answer: 12.7%

Question: What about the Activity [15] of the same compound?
Answer: 5.45%

Question: And the Activity [16]?
Answer: 20.4%

Question: What about the Activity [17] of the same compound?
Answer: 14.7%

Question: What about the Activity [18] of the same compound?
Answer: 78.4%

Question: And the Activity [19]?
Answer: Dose-dependent effect

Question: What about the Activity [20] of the same compound?
Answer: 94.14%

Question: And the Activity [21]?
Answer: 55.7%

Question: What about the Activity [22] of the same compound?
Answer: 35.7%

Question: And the Activity [23]?
Answer: 85.6%

Question: And the Activity (NTUB1)?
Answer: inactive

Question: What about the Activity [24] of the same compound?
Answer: 12.7%
